Measured values: the M2OR odorant receptor database

target: T1, OR2M3 (Homo sapiens) (UniProt Q8NG83); details: stereoisomer not certain
T1 sequence (whole entry): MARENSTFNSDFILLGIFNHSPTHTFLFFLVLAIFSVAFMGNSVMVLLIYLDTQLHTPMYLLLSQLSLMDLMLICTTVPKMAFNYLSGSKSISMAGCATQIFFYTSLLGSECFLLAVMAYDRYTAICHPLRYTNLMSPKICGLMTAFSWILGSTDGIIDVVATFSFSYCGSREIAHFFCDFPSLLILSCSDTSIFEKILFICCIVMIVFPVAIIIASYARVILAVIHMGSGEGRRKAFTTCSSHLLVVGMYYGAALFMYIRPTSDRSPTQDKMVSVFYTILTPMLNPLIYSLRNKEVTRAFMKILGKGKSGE
Summary of the method: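 Values were gathered from published papers (main text and supplementary material), with extra details requested from the original authors when needed, and checked for typos and inconsistencies. Each receptor–molecule pair is called responsive (active) if the original authors judged the measured signal statistically different from baseline, and non-responsive (inactive) otherwise. Assay methods varied by source, often transient mammalian cell-line luciferase assays. Recorded details include cell line, G-protein, co-transfected protein and tags.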

Odorant receptor agonist call, inactive:
CSSSC
C=CC(=O)CC
Cc1occc(=O)c1O
CSCCCO
CCCCCCCC(C)=O
C=CCSC
CC(C)CCCCCCCCCCC=O
COC1=C(C)OC(C)C1=O (configuration not stated)
C=CC(O)CCCCC (configuration not stated)
CCOC(C)=O
C=CC(=C)CCC=C(C)C
CCOC(=O)c1ccccc1
CCCC1CCCC(=O)O1 (configuration not stated)
CCOC(=O)C(C)CC (configuration not stated)
CC(=O)C(C)O (configuration not stated)
CCCCCCCCCO
CC(C)CO
CCCC(=O)OCC
CSC
CCCCCCCCC1CCC(=O)O1 (configuration not stated)
CCCC(=O)C(C)CC (configuration not stated)
O=C(O)C=Cc1ccc(O)cc1
CCCCCCO
COC(=O)C=Cc1ccccc1
CCOC(=O)C=Cc1ccccc1
Cc1cccc(O)c1
CCCCCC1CCCC(=O)O1 (configuration not stated)
CC=CC(=O)C(C)CC (configuration not stated)
CC(=O)OCC=Cc1ccccc1
CC(=O)OCCC(C)C
CCC=O
CCOC(=O)CC(C)C
CCCCC1OC(=O)CC1C (configuration not stated)
CC=O
CCOC(C)OCC
CC(=O)c1ccccc1N
SCCc1ccccc1
